Test results taken from ChEMBL document CHEMBL1127473, “Estrone sulfamates: potent inhibitors of estrone sulfatase with therapeutic potential” (J Med Chem, 1994).
The source made the active and inactive calls. The calls are words filed in the database; no cut-off is given here.

Assays:
[1] = biological target: T1, Steryl-sulfatase (Homo sapiens) (UniProt P08842); assay: Tested for inhibition of estrone sulfatase in MCF-7 breast cancer cells using 2 nM substrate concentration at 0.1 uM; assay type: cell-based; conditions: MCF7
T1 sequence (whole entry): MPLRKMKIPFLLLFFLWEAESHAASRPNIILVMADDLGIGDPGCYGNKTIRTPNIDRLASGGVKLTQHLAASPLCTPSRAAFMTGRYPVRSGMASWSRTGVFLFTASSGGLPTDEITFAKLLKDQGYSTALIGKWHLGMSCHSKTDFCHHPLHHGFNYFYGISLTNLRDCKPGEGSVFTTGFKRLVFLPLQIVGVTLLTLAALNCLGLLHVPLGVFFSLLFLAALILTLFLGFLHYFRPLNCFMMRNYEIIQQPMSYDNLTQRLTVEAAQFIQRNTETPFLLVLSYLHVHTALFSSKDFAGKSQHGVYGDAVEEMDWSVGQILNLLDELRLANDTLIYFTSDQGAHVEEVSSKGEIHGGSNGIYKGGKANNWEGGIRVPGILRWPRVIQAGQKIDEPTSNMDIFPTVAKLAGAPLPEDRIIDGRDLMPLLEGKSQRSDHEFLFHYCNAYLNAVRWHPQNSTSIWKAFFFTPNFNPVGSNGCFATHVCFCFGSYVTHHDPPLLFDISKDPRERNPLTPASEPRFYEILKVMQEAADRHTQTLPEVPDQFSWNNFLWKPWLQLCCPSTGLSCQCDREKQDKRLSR

[2] = biological target: T1, Steryl-sulfatase (Homo sapiens); assay: Tested for inhibition of estrone sulfatase in MCF-7 breast cancer cells using 2 nM substrate concentration at 1 uM; assay type: cell-based; conditions: MCF7
[3] = biological target: T1, Steryl-sulfatase (Homo sapiens); assay: Tested for inhibition of estrone sulfatase in MCF-7 breast cancer cells using 2 nM substrate concentration at 10 uM; assay type: cell-based; conditions: MCF7
[4] = biological target: T2, Steryl-sulfatase (Homo sapiens, UniProt P08842); assay: Tested for inhibition of estrone sulfatase in placental microsomal preparation (100000 g pellet) using substrate concentration of 20 uM; assay type: microsomes, Placenta
T2 sequence (P08842 whole entry): T1 sequence (whole entry)
In short: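 Placental microsomal preparation (100 000-g pellet) assayed with saturating [3H]estrone sulfate substrate (20 μM); IC50 derived for sulfatase inhibition.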

[5] = biological target: T1, Steryl-sulfatase (Homo sapiens); assay: Tested for inhibition of estrone sulfatase in MCF-7 breast cancer cells using 2 nM substrate concentration at 1 uM; NI=No inhibition; assay type: cell-based; conditions: MCF7
[6] = biological target: T1, Steryl-sulfatase (Homo sapiens); assay: Tested for inhibition of estrone sulfatase in MCF-7 breast cancer cells using 2 nM substrate concentration at 10 uM; NI=No inhibition; assay type: cell-based; conditions: MCF7
[7] = biological target: T1, Steryl-sulfatase (Homo sapiens); assay: Tested for enzyme activity recovered after 20h in MCF-7 breast cancer cells at 1 uM; conditions: MCF7
[8] = biological target: T1, Steryl-sulfatase (Homo sapiens); conditions: MCF7; 1 uM

Compound: CSP(=O)(O)Oc1ccc2c(c1)CC[C@@H]1[C@@H]2CC[C@]2(C)C(=O)CC[C@@H]12
- inhibition [1]: 52%
- inhibition [2]: 74%
- inhibition [3]: 96%
- IC50 [4]: 43 µM

Compound: CN(C)S(=O)(=O)Oc1ccc2c(c1)CCCC2
- inhibition [5]: inactive
- inhibition [6]: inactive

Compound: CNS(=O)(=O)Oc1ccc2c(c1)CCCC2
- inhibition [3]: 22%

Compound: NS(=O)(=O)Oc1ccc2c(c1)CCCC2
- inhibition [2]: 47%
- inhibition [3]: 97%

Compound: CN(C)S(=O)(=O)Oc1ccc2c(c1)CCC1[C@@H]2CC[C@]2(C)C(=O)CC[C@@H]12 (single isomer, unassigned)
- inhibition [1]: 79%
- inhibition [2]: 87%
- inhibition [3]: 90%
- % activity recovered [7]: 80%

Compound: CNS(=O)(=O)Oc1ccc2c(c1)CCC1[C@@H]2CC[C@]2(C)C(=O)CC[C@@H]12 (single isomer, unassigned)
- inhibition [2]: 87%
- inhibition [3]: 93%
- % activity recovered [7]: > 50%

Compound: C[C@]12CC[C@@H]3c4ccc(OS(N)(=O)=O)cc4CCC3[C@@H]1CCC2=O (single isomer, unassigned) [EMATE]
- inhibition [1]: > 99%
- inhibition [2]: > 99%
- inhibition [3]: > 99%
- IC50 [4]: 0.08 µM
- % activity recovered [8]: inactive
